According to ChEMBL document CHEMBL1154626, “Novel, potent, and selective quinoxaline-based 5-HT(3) receptor ligands. 1. Further structure-activity relationships and pharmacological characterization” (J Med Chem, 2009):
The source made the active and inactive calls. The rule behind the calls is not given here.

Experiments:
[1] = system: Rattus norvegicus; test: Antagonist activity at 5HT3 receptor in Sprague-Dawley rat assessed as inhibition of 1-phenylbiguanide-induced bradycardia at 1 ug/kg, iv administered 5 mins before 1-phenylbiguanide challenge measured after 5 to 30 mins post-treatment by von Bezold-Jarisch reflex test; type: functional, organism-based
In short: (§1)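 Urethane-anesthetized rats, compound given iv. Agonism was scored as the compound itself evoking the von Bezold-Jarisch reflex (bradycardia). Antagonism was tested by giving the compound iv 5, 15 or 30 min before phenylbiguanide (PBG) and scoring the reduction of PBG-evoked bradycardia. ED50 is the dose giving half of the maximal bradycardia evoked by the same compound.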

[2] = system: Rattus norvegicus; test: Antagonist activity at 5HT3 receptor in Sprague-Dawley rat assessed as inhibition of 1-phenylbiguanide-induced bradycardia at 100 ug/kg, iv administered 5 mins before 1-phenylbiguanide challenge measured after 5 to 30 mins post-treatment by von Bezold-Jarisch reflex test; type: functional; in short: as §1
[3] = system: Rattus norvegicus; test: Agonist activity at 5HT3 receptor in Sprague-Dawley rat assessed as induction of bradycardia at 100 ug/kg, iv measured after 5 to 30 mins post-treatment by von Bezold-Jarisch reflex test; type: functional; in short: as §1
[4] = target: T1, Adrenergic receptor alpha-1 (Rattus norvegicus, UniProt P15823+P23944+P43140); test: Displacement of [3H]prazosin from adrenergic alpha1 receptor in rat cortex
T1 sequence (P15823 whole entry): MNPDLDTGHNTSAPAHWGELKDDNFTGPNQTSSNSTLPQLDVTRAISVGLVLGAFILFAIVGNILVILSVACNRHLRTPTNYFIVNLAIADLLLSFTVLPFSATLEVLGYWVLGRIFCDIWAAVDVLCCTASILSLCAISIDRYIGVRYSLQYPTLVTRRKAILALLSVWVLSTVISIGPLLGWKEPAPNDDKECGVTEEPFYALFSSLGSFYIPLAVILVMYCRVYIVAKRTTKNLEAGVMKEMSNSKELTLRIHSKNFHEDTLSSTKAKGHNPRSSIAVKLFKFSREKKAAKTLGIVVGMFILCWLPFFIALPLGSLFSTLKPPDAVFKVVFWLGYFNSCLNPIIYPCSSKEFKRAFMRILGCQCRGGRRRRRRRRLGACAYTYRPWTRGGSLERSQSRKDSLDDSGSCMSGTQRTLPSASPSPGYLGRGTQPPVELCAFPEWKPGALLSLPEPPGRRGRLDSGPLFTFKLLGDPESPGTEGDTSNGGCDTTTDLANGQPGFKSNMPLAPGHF
T1 sequence (P23944 whole entry): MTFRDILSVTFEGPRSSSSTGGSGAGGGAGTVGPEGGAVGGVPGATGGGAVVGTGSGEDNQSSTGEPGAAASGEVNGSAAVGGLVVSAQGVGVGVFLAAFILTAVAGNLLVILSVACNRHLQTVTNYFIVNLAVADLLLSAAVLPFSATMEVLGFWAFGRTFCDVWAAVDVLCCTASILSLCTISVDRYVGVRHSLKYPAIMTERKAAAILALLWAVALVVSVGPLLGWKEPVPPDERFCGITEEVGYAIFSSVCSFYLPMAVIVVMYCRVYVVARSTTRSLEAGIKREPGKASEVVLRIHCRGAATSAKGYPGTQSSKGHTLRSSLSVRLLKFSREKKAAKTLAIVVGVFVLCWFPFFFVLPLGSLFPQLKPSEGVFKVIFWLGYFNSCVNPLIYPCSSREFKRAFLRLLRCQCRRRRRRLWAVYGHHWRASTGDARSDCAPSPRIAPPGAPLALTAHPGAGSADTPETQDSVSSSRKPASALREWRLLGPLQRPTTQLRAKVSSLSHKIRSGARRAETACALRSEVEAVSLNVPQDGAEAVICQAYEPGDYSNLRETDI
T1 sequence (P43140 whole entry): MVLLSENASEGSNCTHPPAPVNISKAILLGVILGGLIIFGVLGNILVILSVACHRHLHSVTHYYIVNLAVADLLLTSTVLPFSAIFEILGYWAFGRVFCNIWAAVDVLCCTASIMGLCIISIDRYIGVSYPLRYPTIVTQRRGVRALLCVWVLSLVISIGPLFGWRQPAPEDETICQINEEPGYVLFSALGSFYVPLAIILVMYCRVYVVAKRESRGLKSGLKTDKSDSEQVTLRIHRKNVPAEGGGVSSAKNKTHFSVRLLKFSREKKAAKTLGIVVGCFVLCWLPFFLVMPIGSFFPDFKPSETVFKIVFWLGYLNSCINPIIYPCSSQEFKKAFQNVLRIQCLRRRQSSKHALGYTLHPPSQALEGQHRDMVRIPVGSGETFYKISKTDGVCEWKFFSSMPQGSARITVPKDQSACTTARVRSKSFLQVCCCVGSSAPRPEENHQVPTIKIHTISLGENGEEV

[5] = system: Rattus norvegicus; test: Antagonist activity at 5HT3 receptor in iv dosed Sprague-Dawley rat assessed as inhibition of 1-phenylbiguanide-induced bradycardia administered 5 mins before 1-phenylbiguanide challenge measured after 5 to 30 mins post-treatment by von Bezold-Jarisch reflex test; type: functional; in short: as §1
[6] = system: Rattus norvegicus; test: Agonist activity at 5HT3 receptor in Sprague-Dawley rat assessed as induction of bradycardia at 50 ug/kg, iv measured after 5 to 30 mins post-treatment by von Bezold-Jarisch reflex test; type: functional; in short: as §1
[7] = system: Rattus norvegicus; test: Agonist activity at 5HT3 receptor in Sprague-Dawley rat assessed as induction of bradycardia at 1 ug/kg, iv measured after 5 to 30 mins post-treatment by von Bezold-Jarisch reflex test; type: functional, organism-based; in short: as §1
[8] = target: Muscarinic acetylcholine receptor; test: Displacement of [3H]QNB from muscarinic receptor in rat cortex
[9] = system: Rattus norvegicus; test: Agonist activity at 5HT3 receptor in Sprague-Dawley rat assessed as induction of bradycardia at 10 ug/kg, iv measured after 5 to 30 mins post-treatment by von Bezold-Jarisch reflex test; type: functional; in short: as §1
[10] = system: Rattus norvegicus; test: Antagonist activity at 5HT3 receptor in Sprague-Dawley rat assessed as inhibition of 1-phenylbiguanide-induced bradycardia at 50 ug/kg, iv administered 5 mins before 1-phenylbiguanide challenge measured after 5 to 30 mins post-treatment by von Bezold-Jarisch reflex test; type: functional; in short: as §1
[11] = system: Rattus norvegicus; test: Antagonist activity at 5HT3 receptor in Sprague-Dawley rat assessed as inhibition of 1-phenylbiguanide-induced bradycardia at 10 ug/kg, iv administered 5 mins before 1-phenylbiguanide challenge measured after 5 to 30 mins post-treatment by von Bezold-Jarisch reflex test; type: functional; in short: as §1
[12] = target: T2, 5-hydroxytryptamine receptor 3A (Cavia porcellus, UniProt O70212); test: Agonist activity at 5HT3 receptor in voltage-stimulated guinea pig left atrium assessed as positive inotropic potency; type: functional, tissue-based, Cardiac atrium
T2 sequence (O70212 whole entry): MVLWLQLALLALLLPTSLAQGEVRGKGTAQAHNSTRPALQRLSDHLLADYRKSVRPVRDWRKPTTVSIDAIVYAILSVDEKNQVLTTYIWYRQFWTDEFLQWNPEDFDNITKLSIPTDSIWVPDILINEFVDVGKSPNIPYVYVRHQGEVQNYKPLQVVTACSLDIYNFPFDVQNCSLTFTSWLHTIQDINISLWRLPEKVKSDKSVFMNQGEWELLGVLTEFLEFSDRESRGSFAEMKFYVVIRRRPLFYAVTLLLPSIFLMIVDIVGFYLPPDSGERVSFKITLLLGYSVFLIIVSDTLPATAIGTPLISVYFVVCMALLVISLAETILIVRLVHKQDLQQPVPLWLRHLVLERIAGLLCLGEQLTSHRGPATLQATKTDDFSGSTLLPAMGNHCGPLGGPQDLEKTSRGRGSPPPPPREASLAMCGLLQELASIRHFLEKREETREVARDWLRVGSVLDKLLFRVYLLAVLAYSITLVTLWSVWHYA

[13] = target: T2, 5-hydroxytryptamine receptor 3A; test: Antagonist activity at 5HT3 receptor in spontaneously beating guinea pig right atrium assessed as inhibition of serotonin-induced maximum response by noncompetitive binding assay; type: tissue-based, Cardiac atrium
In short: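 Spontaneously beating guinea pig right atria, exposed 30 min to test compound at 10 μM, followed by cumulative 5-HT log concentration-response curves versus control. Mean ± SEM of five to seven observations.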

[14] = target: T3, 5-hydroxytryptamine receptor 3A (Rattus norvegicus, UniProt P35563); test: Displacement of [3H]LY278584 from 5HT3 receptor in rat cortical homogenate; details: read-out: Ki
T3 sequence (P35563 whole entry): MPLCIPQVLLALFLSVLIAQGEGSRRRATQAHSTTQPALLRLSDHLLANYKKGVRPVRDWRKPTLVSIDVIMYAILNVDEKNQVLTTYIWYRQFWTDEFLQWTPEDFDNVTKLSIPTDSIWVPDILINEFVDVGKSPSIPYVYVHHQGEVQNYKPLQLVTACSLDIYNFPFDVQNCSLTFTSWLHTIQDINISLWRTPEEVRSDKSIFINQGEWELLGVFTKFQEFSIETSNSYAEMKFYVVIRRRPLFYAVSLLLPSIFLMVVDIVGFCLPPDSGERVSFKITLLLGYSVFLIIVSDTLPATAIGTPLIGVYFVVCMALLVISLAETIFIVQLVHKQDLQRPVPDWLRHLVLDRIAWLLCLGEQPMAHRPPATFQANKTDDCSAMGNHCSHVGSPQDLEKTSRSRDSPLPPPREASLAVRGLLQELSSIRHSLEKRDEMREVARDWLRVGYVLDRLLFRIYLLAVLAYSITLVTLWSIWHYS
In short: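 Rat cortical homogenate, competition against [3H]LY278584 binding. Ki is the concentration giving half-maximal inhibition of binding, as the mean ± S.E.M. of three determinations.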

| Activity [1] | Activity [2] | Ki [4] [µM] | Activity [6] | Activity [7] | Ki [8] [µM] | Activity [9] | Activity [10] | Activity [11] | EC50 [12] | IC50 [13] | Ki [14] [µM] | Structure (SMILES) | Activity [3] [%] | ID50 [5] [mg/kg] |
| --- | --- | --- | --- | --- | --- | --- | --- | --- | --- | --- | --- | --- | --- | --- |
| inactive | Active | > 10 | Active | inactive | > 10 | Active | Active | Active |  |  |  | Fc1ccc2c(c1)nc(N1CCN(Cc3c[nH]cn3)CC1)c1cccn12 | 40 | 0.01 |
|  |  |  |  |  |  |  |  |  | Not Active | Not Active | 0.0022 | c1ccc(CN2CCN(c3nc4ncccc4n4cccc34)CC2)cc1 |  |  |
